Data taken from paper PMC11333997 (RSC Advances, 2024).

Key:
VEGFR-2 = VEGFR-2 (Homo sapiens, UniProt P35968); test: biochemical
[1] = test system: WI-38 normal human lung fibroblast cells; test: MTT cytotoxicity on normal fibroblast cell line; format: cell-based; conditions: WI-38, read-out: IC50 WI-38
HCT-116 cells = test: Flow cytometry cell cycle analysis; format: cell-based, human
Outline: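 HCT-116 cells exposed to the test compound for 24 h, with DMSO as control. Cells were stained with propidium iodide, and DNA ploidy was analysed on a FACSCalibur flow cytometer. The percentage of cells in G0–G1, S and G2-M phases was reported.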

[2] = test system: HEPG-2 hepatocellular carcinoma cells; test: MTT in vitro anti-tumor screening; format: cell-based; conditions: Homo sapiens, HepG2, read-out: IC50 HEPG-2
[3] = test system: HEPG-2, HCT-116 and MCF-7 cell lines; test: MTT anti-tumor screening, values over the cancer cell line panel; format: cell-based; conditions: Homo sapiens, read-out: IC50 range over the cancer cell lines
EGFR = EGFR (Homo sapiens, UniProt P00533); test: In vitro EGFR kinase inhibition assay; format: biochemical
EGFR, sequence (P00533 25-1210): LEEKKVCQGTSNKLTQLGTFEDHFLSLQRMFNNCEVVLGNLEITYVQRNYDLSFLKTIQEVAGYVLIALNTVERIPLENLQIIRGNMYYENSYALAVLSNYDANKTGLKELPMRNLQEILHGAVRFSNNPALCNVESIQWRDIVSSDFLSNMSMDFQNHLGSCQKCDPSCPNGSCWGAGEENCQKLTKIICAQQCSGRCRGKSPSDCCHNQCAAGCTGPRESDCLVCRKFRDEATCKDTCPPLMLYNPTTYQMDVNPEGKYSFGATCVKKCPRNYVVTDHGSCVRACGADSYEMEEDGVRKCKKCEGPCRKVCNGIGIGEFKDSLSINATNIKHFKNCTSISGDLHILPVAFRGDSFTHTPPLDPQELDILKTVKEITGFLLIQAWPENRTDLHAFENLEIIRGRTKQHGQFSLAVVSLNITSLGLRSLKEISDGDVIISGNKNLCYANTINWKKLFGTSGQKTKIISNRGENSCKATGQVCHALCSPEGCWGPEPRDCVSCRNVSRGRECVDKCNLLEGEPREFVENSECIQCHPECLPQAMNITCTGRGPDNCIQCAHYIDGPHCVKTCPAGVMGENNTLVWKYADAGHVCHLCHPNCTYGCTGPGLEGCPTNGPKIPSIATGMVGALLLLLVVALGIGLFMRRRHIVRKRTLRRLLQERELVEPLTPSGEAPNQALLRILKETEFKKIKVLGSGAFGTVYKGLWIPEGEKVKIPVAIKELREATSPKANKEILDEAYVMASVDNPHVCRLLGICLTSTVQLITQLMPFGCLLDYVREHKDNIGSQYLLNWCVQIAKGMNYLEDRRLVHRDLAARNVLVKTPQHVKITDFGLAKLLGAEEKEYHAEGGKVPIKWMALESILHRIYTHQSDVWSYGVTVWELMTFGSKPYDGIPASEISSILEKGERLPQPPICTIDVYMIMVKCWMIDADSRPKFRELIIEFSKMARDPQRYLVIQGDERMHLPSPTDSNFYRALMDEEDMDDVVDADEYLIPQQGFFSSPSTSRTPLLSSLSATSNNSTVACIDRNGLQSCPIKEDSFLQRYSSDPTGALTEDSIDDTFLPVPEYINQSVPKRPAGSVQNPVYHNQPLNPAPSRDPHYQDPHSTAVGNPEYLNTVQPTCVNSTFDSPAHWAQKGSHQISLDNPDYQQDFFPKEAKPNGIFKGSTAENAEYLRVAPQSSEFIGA

[4] = test system: MCF-7 breast cancer cells; test: MTT in vitro anti-tumor screening; format: cell-based, human; conditions: read-out: IC50 MCF-7, mean of three independent experiments ± SD
EGFR/VEGFR-2 = EGFR/VEGFR-2 enzyme inhibition, both kinases stated together; format: biochemical; conditions: compared with the tested analogues (4)

VEGFR-2, sequence (P35968 20-1356): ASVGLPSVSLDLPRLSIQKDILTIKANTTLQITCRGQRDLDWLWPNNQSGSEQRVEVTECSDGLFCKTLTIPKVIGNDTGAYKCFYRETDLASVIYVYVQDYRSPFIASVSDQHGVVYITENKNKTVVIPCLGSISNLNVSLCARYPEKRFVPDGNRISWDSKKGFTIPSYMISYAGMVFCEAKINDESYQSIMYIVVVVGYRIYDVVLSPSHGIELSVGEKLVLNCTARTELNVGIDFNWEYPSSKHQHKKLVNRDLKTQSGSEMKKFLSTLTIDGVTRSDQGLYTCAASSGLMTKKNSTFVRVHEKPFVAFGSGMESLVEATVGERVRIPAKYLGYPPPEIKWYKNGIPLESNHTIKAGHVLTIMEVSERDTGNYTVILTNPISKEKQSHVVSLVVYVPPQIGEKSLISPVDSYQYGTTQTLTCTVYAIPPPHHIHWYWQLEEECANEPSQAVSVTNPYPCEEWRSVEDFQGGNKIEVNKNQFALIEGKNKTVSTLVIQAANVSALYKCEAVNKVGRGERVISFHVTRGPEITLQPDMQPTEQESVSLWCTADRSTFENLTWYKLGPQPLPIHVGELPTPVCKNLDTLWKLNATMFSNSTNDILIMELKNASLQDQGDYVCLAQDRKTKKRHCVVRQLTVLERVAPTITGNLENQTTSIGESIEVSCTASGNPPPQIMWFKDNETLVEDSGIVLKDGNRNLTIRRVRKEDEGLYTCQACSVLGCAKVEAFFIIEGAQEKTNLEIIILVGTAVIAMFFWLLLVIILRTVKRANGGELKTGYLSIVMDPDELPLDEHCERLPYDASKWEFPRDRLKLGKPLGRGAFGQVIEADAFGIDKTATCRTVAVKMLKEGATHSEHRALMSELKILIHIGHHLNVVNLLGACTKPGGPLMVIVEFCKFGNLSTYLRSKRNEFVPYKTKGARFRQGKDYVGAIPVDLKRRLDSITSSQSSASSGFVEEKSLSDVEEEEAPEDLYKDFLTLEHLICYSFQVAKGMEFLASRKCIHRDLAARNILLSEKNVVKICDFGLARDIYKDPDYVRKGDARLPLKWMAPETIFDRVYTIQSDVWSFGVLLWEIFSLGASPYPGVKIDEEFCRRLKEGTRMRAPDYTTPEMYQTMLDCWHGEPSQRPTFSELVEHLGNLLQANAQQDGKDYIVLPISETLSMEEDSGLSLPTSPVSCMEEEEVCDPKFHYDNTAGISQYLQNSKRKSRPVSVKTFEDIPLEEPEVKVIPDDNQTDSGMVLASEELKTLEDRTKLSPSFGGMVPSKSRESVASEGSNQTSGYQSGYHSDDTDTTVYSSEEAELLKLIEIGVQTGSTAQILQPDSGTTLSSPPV

| Structure (SMILES) | IC50 [1] | IC50 [2] | further results |
| --- | --- | --- | --- |
| Cc1ccc(-n2c(SCC(=O)NNC(=O)Nc3ccccc3)nc3ccccc3c2=O)cc1 [Compound 4, 2-(2-((4-Oxo-3-(p-tolyl)-3,4-dihydroquinazolin-2-yl)thio)acetyl)-N-phenylhydrazinecarboxamide] | 45.6 ± 2.4 µM | 3.92 ± 0.2 µM | IC50 (VEGFR-2): 0.054 ± 0.002 µM; Cell cycle distribution G2-M (HCT-116 cells; at IC50 concentration, 24 h, control 19.54%): 8.65%; Cell cycle distribution S (HCT-116 cells; at IC50 concentration, 24 h, control 36.53%): 36.18%; Cell cycle distribution G0–G1 (HCT-116 cells; at IC50 concentration, 24 h, control 43.93%): 55.17%; cell cycle arrest phase (HCT-116 cells; flow cytometry): G1 phase; IC50 [3]: 1.5 to 5.86 µM; IC50 (EGFR): 0.049 ± 0.002 µM |
| Cc1ccc(-n2c(SCC(=O)NNC(=O)Nc3ccc(F)cc3)nc3ccccc3c2=O)cc1 [Compound 5, N-(4-Fluorophenyl)-2-(2-((4-oxo-3-(p-tolyl)-3,4-dihydroquinazolin-2-yl)thio)acetyl)hydrazinecarboxamide] | > 100 µM | 58.9 ± 3.4 µM | – |
| Cc1ccc(-n2c(SCC(=O)NNC(=O)Nc3ccc(Cl)cc3)nc3ccccc3c2=O)cc1 [Compound 6, N-(4-Chlorophenyl)-2-(2-((4-oxo-3-(p-tolyl)-3,4-dihydroquinazolin-2-yl)thio)acetyl)hydrazinecarboxamide] | 66.2 ± 3.9 µM | 14.2 ± 1.2 µM | – |
| Cc1ccc(NC(=O)NNC(=O)CSc2nc3ccccc3c(=O)n2-c2ccc(C)cc2)cc1 [Compound 7, 2-(2-((4-Oxo-3-(p-tolyl)-3,4-dihydroquinazolin-2-yl)thio)acetyl)-N-(p-tolyl)hydrazinecarboxamide] | > 100 µM | 76.4 ± 4.3 µM | – |
| COc1ccc(NC(=O)NNC(=O)CSc2nc3ccccc3c(=O)n2-c2ccc(C)cc2)cc1 [Compound 8, N-(4-Methoxyphenyl)-2-(2-((4-oxo-3-(p-tolyl)-3,4-dihydroquinazolin-2-yl)thio)acetyl)hydrazinecarboxamide] | 31.8 ± 2.2 µM | > 100 µM | – |
| Cc1ccc(-n2c(SCC(=O)NNC(=O)Nc3c(C)cccc3C)nc3ccccc3c2=O)cc1 [Compound 9, N-(2,6-Dimethylphenyl)-2-(2-((4-oxo-3-(p-tolyl)-3,4-dihydroquinazolin-2-yl)thio)acetyl)hydrazinecarboxamide] | 62.2 ± 3.5 µM | 53.1 ± 3 µM | – |
| Cc1ccc(-n2c(SCC(=O)NNC(=O)Nc3ccc(C(F)(F)F)cc3Cl)nc3ccccc3c2=O)cc1 [Compound 10, N-(2-Chloro-4-(trifluoromethyl)phenyl)-2-(2-((4-oxo-3-(p-tolyl)-3,4-dihydroquinazolin-2-yl)thio)acetyl)hydrazinecarboxamide] | 86.9 ± 4.4 µM | 49.6 ± 2.7 µM | – |
| Cc1ccc(-n2c(SCC(=O)NNC(=O)NCc3ccccc3)nc3ccccc3c2=O)cc1 [Compound 11, N-Benzyl-2-(2-((4-oxo-3-(p-tolyl)-3,4-dihydroquinazolin-2-yl)thio)acetyl)hydrazinecarboxamide] | 54.1 ± 3 µM | 8.1 ± 0.6 µM | IC50 (VEGFR-2): 0.156 ± 0.007 µM; IC50 (EGFR): 0.117 ± 0.005 µM |
| O=C(CSc1nc2ccccc2c(=O)n1-c1ccc(Cl)cc1)NNC(=O)Nc1ccccc1 [Compound 12, 2-(2-((3-(4-Chlorophenyl)-4-oxo-3,4-dihydroquinazolin-2-yl)thio)acetyl)-N-phenylhydrazinecarboxamide] | 75.5 ± 4 µM | 19.5 ± 1.3 µM | IC50 [4]: 12.9 ± 1 µM |
| O=C(CSc1nc2ccccc2c(=O)n1-c1ccc(Cl)cc1)NNC(=O)Nc1ccc(F)cc1 [Compound 13, 2-(2-((3-(4-Chlorophenyl)-4-oxo-3,4-dihydroquinazolin-2-yl)thio)acetyl)-N-(4-fluorophenyl)hydrazinecarboxamide] | 47.5 ± 2.6 µM | 63.5 ± 3.7 µM | – |
| O=C(CSc1nc2ccccc2c(=O)n1-c1ccc(Cl)cc1)NNC(=O)Nc1ccc(Cl)cc1 [Compound 14, N-(4-Chlorophenyl)-2-(2-((3-(4-chlorophenyl)-4-oxo-3,4-dihydroquinazolin-2-yl)thio)acetyl)hydrazinecarboxamide] | 16.7 ± 1.4 µM | 29.8 ± 1.8 µM | – |
| Cc1ccc(NC(=O)NNC(=O)CSc2nc3ccccc3c(=O)n2-c2ccc(Cl)cc2)cc1 [Compound 15, 2-(2-((3-(4-Chlorophenyl)-4-oxo-3,4-dihydroquinazolin-2-yl)thio)acetyl)-N-(p-tolyl)hydrazinecarboxamide] | 43.2 ± 2.5 µM | 68.6 ± 3.9 µM | – |
| COc1ccc(NC(=O)NNC(=O)CSc2nc3ccccc3c(=O)n2-c2ccc(Cl)cc2)cc1 [Compound 16, 2-(2-((3-(4-Chlorophenyl)-4-oxo-3,4-dihydroquinazolin-2-yl)thio)acetyl)-N-(4-methoxyphenyl)hydrazinecarboxamide] | 17.8 ± 1.3 µM | 46.6 ± 2.6 µM | – |
| Cc1cccc(C)c1NC(=O)NNC(=O)CSc1nc2ccccc2c(=O)n1-c1ccc(Cl)cc1 [Compound 17, 2-(2-((3-(4-Chlorophenyl)-4-oxo-3,4-dihydroquinazolin-2-yl)thio)acetyl)-N-(2,6-dimethylphenyl)hydrazinecarboxamide] | 89.4 ± 4.7 µM | 22.4 ± 1.5 µM | – |
| O=C(CSc1nc2ccccc2c(=O)n1-c1ccc(Cl)cc1)NNC(=O)Nc1ccc(C(F)(F)F)cc1Cl [Compound 18, N-(2-Chloro-4-(trifluoromethyl)phenyl)-2-(2-((3-(4-chlorophenyl)-4-oxo-3,4-dihydroquinazolin-2-yl)thio)acetyl)hydrazinecarboxamide] | 84.4 ± 4.2 µM | 34.6 ± 2 µM | – |
| O=C(CSc1nc2ccccc2c(=O)n1-c1ccc(Cl)cc1)NNC(=O)NCc1ccccc1 [Compound 19, N-Benzyl-2-(2-((3-(4-chlorophenyl)-4-oxo-3,4-dihydroquinazolin-2-yl)thio)acetyl)hydrazinecarboxamide] | > 100 µM | 73.5 ± 4.2 µM | – |
| COc1ccc(-n2c(SCC(=O)NNC(=O)Nc3ccccc3)nc3ccccc3c2=O)cc1 [Compound 20, 2-(2-((3-(4-Methoxyphenyl)-4-oxo-3,4-dihydroquinazolin-2-yl)thio)acetyl)-N-phenylhydrazinecarboxamide] | 42.9 ± 2.6 µM | 5.17 ± 0.4 µM | IC50 (VEGFR-2): 0.474 ± 0.02 µM; fold decrease in binding affinity (EGFR and VEGFR-2) (EGFR/VEGFR-2): 9–10 fold; IC50 [3]: 4.42 to 6.39 µM; IC50 (EGFR): 0.362 ± 0.014 µM |
| COc1ccc(-n2c(SCC(=O)NNC(=O)Nc3ccc(F)cc3)nc3ccccc3c2=O)cc1 [Compound 21, N-(4-Fluorophenyl)-2-(2-((3-(4-methoxyphenyl)-4-oxo-3,4-dihydroquinazolin-2-yl)thio)acetyl)hydrazinecarboxamide] | 27.6 ± 1.9 µM | 11.5 ± 0.9 µM | – |
| COc1ccc(-n2c(SCC(=O)NNC(=O)Nc3ccc(Cl)cc3)nc3ccccc3c2=O)cc1 [Compound 22, N-(4-Chlorophenyl)-2-(2-((3-(4-methoxyphenyl)-4-oxo-3,4-dihydroquinazolin-2-yl)thio)acetyl)hydrazinecarboxamide] | 15.5 ± 1.2 µM | 37.8 ± 2.1 µM | – |
| COc1ccc(-n2c(SCC(=O)NNC(=O)Nc3ccc(C)cc3)nc3ccccc3c2=O)cc1 [Compound 23, 2-(2-((3-(4-Methoxyphenyl)-4-oxo-3,4-dihydroquinazolin-2-yl)thio)acetyl)-N-(p-tolyl)hydrazinecarboxamide] | 63.9 ± 3.7 µM | 41.3 ± 2.4 µM | – |
| COc1ccc(NC(=O)NNC(=O)CSc2nc3ccccc3c(=O)n2-c2ccc(OC)cc2)cc1 [Compound 24, N-(4-Methoxyphenyl)-2-(2-((3-(4-methoxyphenyl)-4-oxo-3,4-dihydroquinazolin-2-yl)thio)acetyl)hydrazinecarboxamide] | 71.4 ± 3.8 µM | > 100 µM | – |
| COc1ccc(-n2c(SCC(=O)NNC(=O)Nc3c(C)cccc3C)nc3ccccc3c2=O)cc1 [Compound 25, N-(2,6-Dimethylphenyl)-2-(2-((3-(4-methoxyphenyl)-4-oxo-3,4-dihydroquinazolin-2-yl)thio)acetyl)hydrazinecarboxamide] | 56.4 ± 3.3 µM | 83.6 ± 4.5 µM | – |
| COc1ccc(-n2c(SCC(=O)NNC(=O)Nc3ccc(C(F)(F)F)cc3Cl)nc3ccccc3c2=O)cc1 [Compound 26, N-(2-Chloro-4-(trifluoromethyl)phenyl)-2-(2-((3-(4-methoxyphenyl)-4-oxo-3,4-dihydroquinazolin-2-yl)thio)acetyl)hydrazinecarboxamide] | 30.2 ± 2.1 µM | 72.8 ± 4 µM | – |
| COc1ccc(-n2c(SCC(=O)NNC(=O)NCc3ccccc3)nc3ccccc3c2=O)cc1 [Compound 27, N-Benzyl-2-(2-((3-(4-methoxyphenyl)-4-oxo-3,4-dihydroquinazolin-2-yl)thio)acetyl)hydrazinecarboxamide] | > 100 µM | 87.3 ± 4.6 µM | – |
